From ChEMBL document CHEMBL1122442, “Antifertility agents. 38. Effect of the side chain and its position on the activity of 3,4-diarylchromans” (1983) come the findings set out here.

Activity calls are given as the source filed them. The calls are words filed in the database; no cut-off is given here.

Experiment [1] addresses T1, Estrogen receptor (Rattus norvegicus) (UniProt P06211+Q62986).
Experiment [2] deals with T1, Estrogen receptor (Rattus norvegicus). Put plainly: Relative binding affinity for uterine cytosol 17-beta-estradiol receptor from immature rats; N-Nil. Format: protein assay. The essentials: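 Competitive binding against 17β-estradiol for uterine cytosol receptor from immature Charles Foster rats aged 21-25 days; dextran-coated charcoal removes unbound steroid; expressed as relative binding affinity.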

For experiment [3], the system named is Rattus norvegicus. Put plainly: Effective dose for antiimplantation activity in male albino rats at 2 mg/Kg;IN-Inactive. Format: functional, organism-based. As to conditions: in the assay text read “female” for “male”. In short, it runs like this: (§1)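 Colony-bred adult female albino rats (150-170 g) mated with fertile coeval males; suspension in gum acacia given orally on days 1-7 postcoitum; positive only when implants were wholly absent from both uterine horns.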

The species named for experiment [4] is Rattus norvegicus. Put plainly: Effective dose for antiimplantation activity in male albino rats. The experiment is classed as functional. As to conditions: in the assay text read “female” for “male”. The essentials: as §1
Experiment [5] deals with Rattus norvegicus. Description: Effective dose for anti-implantation activity in female albino rats at 10 mg/kg; IN-Inactive.
The target in experiment [6] is T1, Estrogen receptor (Rattus norvegicus). Put plainly: Effect on uterine weight gain in immature rats by subcutaneous dose; N-Nil. Format: functional. In short, it runs like this: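 Immature rats (25-30 g); dosed subcutaneously once daily for 3 days in 0.2 mL saline/propylene glycol (1:1, v/v); estrogenicity read as uterine weight gain.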
For experiment [7], the system named is Rattus norvegicus. Put plainly: Effective dose for anti-implantation activity in female albino rats at 10 mg/kg; A-Active.
For experiment [8], the species on record is Rattus norvegicus. Put plainly: Effective dose for anti-implantation activity in male albino rats; Nil. Format: functional, organism-based. Conditions: in the assay text read “female” for “male”. The essentials:
as §1

As for `COc1ccc2c(c1)OC(C)(C)C(c1ccc(OCCN3CCCC3)cc1)C2c1ccccc1` (centres undefined), the Estrogenic effect in experiment [1] is 2.2. Moreover, the “relative binding affinity (RBA)” value in experiment [2] is “inactive”. Besides, in the experiment with Rattus norvegicus [3], the ED100 entry was “inactive”. In addition, the ED100 in the experiment listed under Rattus norvegicus [4] amounted to 2 mg/kg/day.

Turning to `COc1ccc2c(c1)OC(C)(C)C(c1ccccc1)C2c1ccc(OCCN2CCCC2)cc1` (stereo in doubt; 2) [ORMELOXIFENE], the ED100 in the experiment filed under Rattus norvegicus [4] was 50 mg/kg/day.

Molecule `COc1ccc2c(c1)OC(C)(C)C(c1ccccc1)C2c1ccc(OCCCN2CCCC2)cc1.Cl` (centres undefined) gave an ED100 in the experiment filed under Rattus norvegicus [4] of 0.3 mg/kg/day.

Consider `COc1ccc2c(c1)OC(C)(C)C(c1ccccc1)C2c1ccc(OCCN2CCCC2)cc1` (stereo in doubt; 1), for which, in experiment [1], the Estrogenic effect stood at 0.56.

In experiment [1], `CC1(C)Oc2cc(O)ccc2C(c2ccc(OCCN3CCCC3)cc2)C1c1ccccc1` (centres undefined) yielded an Estrogenic effect of 11.8. In the experiment filed under Rattus norvegicus [4], the ED100 stood at 0.25 mg/kg/day.

In the case of `COc1ccc2c(c1)OC(C)(C)C(c1ccccc1)C2c1ccccc1OCCN1CCCC1` (centres undefined), the “relative binding affinity (RBA)” value in experiment [2] is “inactive”. Besides, the ED100 result in the experiment with Rattus norvegicus [3] is “inactive”.

On to `COc1ccc2c(c1)OC(C)(C)C(c1ccc(O)cc1)C2c1ccccc1` (stereo in doubt; 31), for which the ED100 result in the experiment with Rattus norvegicus [5] was “inactive”.

For the molecule `CCN(CC)CCOc1ccc(C2c3ccc(OC)cc3OC(C)(C)C2c2ccccc2)cc1.Cl` (centres undefined), the ED100 in the experiment listed under Rattus norvegicus [4] was 0.3 mg/kg/day.

As to `COc1ccc2c(c1)OC(C)(C)C(c1ccccc1)C2c1cccc(OCCN2CCCC2)c1` (stereo in doubt; 11), the ED100 entry in the experiment with Rattus norvegicus [3] was “inactive”.

`COc1ccc2c(c1)OC(C)(C)C(c1ccc(O)cc1)C2c1ccccc1` (stereo in doubt; 33): the ED100 in the experiment listed under Rattus norvegicus [4] was 1 mg/kg/day.

Regarding `COc1ccc2c(c1)OC(C)(C)C(c1ccccc1)C2c1ccc(OCCN2CCCC2)cc1` (stereo in doubt; 2), in experiment [6], the Estrogenic effect entry was “inactive”.

`COc1ccc2c(c1)OC(C)(C)C(c1ccccc1)C2c1ccc(OCCN2CCCC2)cc1` (stereo in doubt; 1) [ORMELOXIFENE]: in the experiment filed under Rattus norvegicus [4], the ED100 came to 0.25 mg/kg/day.

With `COc1ccc2c(c1)OC(C)(C)C(c1ccc(O)cc1)=C2c1ccccc1`, the ED100 result with Rattus norvegicus [3] was “inactive”. Besides, in the experiment with Rattus norvegicus [7], the ED100 result is “Active”.

For `COc1ccc2c(c1)OC(C)(C)C(c1ccccc1)C2c1cccc(OCCN2CCCC2)c1` (stereo in doubt; 22), the ED100 entry with Rattus norvegicus [3] is “inactive”.

On to `COc1ccc2c(c1)OC(C)(C)C(c1ccccc1)C2c1ccc(O)cc1` (centres undefined), for which the ED100 entry in the experiment listed under Rattus norvegicus [8] is “inactive”. Further, the Estrogenic effect in experiment [1] was 0.2.

For `COc1ccc2c(c1)OC(C)(C)C(c1ccc(OCCN3CCCC3)cc1)=C2c1ccccc1`, in experiment [2], the “relative binding affinity (RBA)” value was “inactive”. In addition, the ED100 entry in the experiment with Rattus norvegicus [3] is “inactive”.

The molecule `COc1ccc2c(c1)OC(C)(C)C(c1ccccc1)=C2c1ccc(OCCN2CCCC2)cc1` returned an ED100 in the experiment filed under Rattus norvegicus [4] of 5 mg/kg/day.

In the case of `COc1ccc2c(c1)OC(C)(C)C(c1ccccc1)=C2c1ccccc1OCCN1CCCC1`, the “relative binding affinity (RBA)” value in experiment [2] is “inactive”. For the same molecule, the ED100 result with Rattus norvegicus [5] is “inactive”.

In the experiment filed under Rattus norvegicus [4], `COc1ccc2c(c1)OC(C)(C)C(c1ccccc1)C2c1ccc(OCCN(C)C)cc1.Cl` (centres undefined) returned an ED100 of 2 mg/kg/day.

`COc1ccc2c(c1)OC(C)(C)C(c1ccccc1)=C2c1cccc(OCCN2CCCC2)c1.Cl`: the ED100 in the experiment listed under Rattus norvegicus [4] was 1 mg/kg/day.
